Screens: PubChem, Sanford-Burnham Center for Chemical Genomics
SENP8 block-1 = SENP8 protease inhibition | 330,000 compounds, 1.2% hits | Q96LD8 | purified SENP8, Z-RLRGG-aminoluciferin cleavage, luminescence | AID 2540 | inhibition, % at 10 µM; in the data active = inhibition above about 50%
SENP6 inh = blocks the human protease SENP6. AID 2599. Q9GZR1. inhibition, % at 10 µM. 330,000 compounds, 1.8% hits. Recombinant SENP6 catalytic domain, aminoluciferin luminescence;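 active = inhibition above about 50% at the single tested dose, limit read from the data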;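 also: plate controls were DMSO wells with enzyme for no effect and DMSO wells lacking enzyme for full effect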
UBC13 inh = blocks human UBC13 polyubiquitin chain formation | P61088 | TR-FRET | inhibition, % at 20 µM | 330,000 compounds, 0.47% hits; in the data active = inhibition above about 45%, passing the limit was not always enough; inconclusive = no clear call, values can overlap the other calls
Apaf1 inhib = blocks human Apaf-1 apoptosome activity; AID 489030; reconstituted apoptosome caspase-3 activity, DEVD-Rh110 fluorescence; 330,000 compounds, 0.71% hits; inhibition, % at 20 µM; active = inhibition of at least 40% at 20 µM;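 also: plate controls were DMSO wells for no effect and DEVD-CHO caspase inhibitor wells for full effect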
Target sequence (O14727 whole entry, looked up): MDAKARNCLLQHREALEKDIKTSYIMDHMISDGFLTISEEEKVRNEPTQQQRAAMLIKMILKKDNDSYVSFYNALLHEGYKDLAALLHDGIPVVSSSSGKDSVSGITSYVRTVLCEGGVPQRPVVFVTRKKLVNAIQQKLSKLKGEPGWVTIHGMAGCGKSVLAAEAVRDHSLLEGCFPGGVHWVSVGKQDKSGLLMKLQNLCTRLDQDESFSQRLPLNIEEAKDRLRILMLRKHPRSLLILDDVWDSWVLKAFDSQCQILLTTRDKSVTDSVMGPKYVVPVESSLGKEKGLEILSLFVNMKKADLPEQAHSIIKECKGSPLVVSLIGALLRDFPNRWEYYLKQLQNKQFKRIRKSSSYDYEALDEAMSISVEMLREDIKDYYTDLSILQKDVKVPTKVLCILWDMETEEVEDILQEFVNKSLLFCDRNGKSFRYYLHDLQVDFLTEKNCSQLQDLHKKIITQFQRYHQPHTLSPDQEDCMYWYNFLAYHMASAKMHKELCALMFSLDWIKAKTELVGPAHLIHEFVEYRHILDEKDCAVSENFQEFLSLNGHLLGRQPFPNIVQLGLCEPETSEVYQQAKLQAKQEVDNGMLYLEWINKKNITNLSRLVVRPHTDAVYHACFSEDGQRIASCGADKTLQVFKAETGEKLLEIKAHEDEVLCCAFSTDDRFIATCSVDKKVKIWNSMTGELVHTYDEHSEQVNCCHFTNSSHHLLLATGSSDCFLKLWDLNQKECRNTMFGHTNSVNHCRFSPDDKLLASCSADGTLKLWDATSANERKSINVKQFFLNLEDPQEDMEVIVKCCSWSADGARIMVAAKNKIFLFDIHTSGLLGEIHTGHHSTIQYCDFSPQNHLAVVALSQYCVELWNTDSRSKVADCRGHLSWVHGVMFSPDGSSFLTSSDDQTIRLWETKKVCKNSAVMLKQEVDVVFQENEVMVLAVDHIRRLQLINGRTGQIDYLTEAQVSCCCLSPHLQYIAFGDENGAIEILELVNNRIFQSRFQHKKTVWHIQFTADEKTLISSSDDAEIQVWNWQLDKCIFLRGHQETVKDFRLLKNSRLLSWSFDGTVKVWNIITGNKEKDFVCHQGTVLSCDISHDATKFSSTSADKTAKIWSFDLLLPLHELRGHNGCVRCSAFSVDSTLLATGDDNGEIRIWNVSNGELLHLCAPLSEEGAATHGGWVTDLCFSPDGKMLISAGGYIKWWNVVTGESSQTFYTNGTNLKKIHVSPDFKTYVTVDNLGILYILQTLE
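detection = Rh110 fluorescence intensity | test system = biochemical Apaf-1 apoptosome reconstitution | also added = cytochrome c and DEVD-Rh110 substrate | schedule = 30 min plus 50 min, RT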
SENP7 inh = SENP7 protease inhibition; AID 434973; inhibition, % at 5 µM; recombinant SENP7, Z-RLRGG-aminoluciferin luminescence, 40 min; 330,000 compounds, 1.5% hits;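 active = inhibition above about 50% at the single test dose, limit read from the data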;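 also: plate controls were DMSO with enzyme for no effect and no enzyme buffer wells for full effect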
SENP8 block-2 = inhibitors of human SENP8 protease; 360,000 compounds, 0.64% hits; recombinant SENP8, Nedd8 substrate fluorescence; inhibition, % at 20 µM; AID 602440; in the data active = inhibition mostly above about 40%, no sharp cut-off; inactive = mostly below about 27%
SENP8 confirm = confirmation of human SENP8 protease inhibitors | shares compounds with SENP7 inh | Recombinant SENP8, Z-RLRGG-aminoluciferin luminescence, 60 min | inhibition, % at 12.5 µM | 6,200 compounds, 40% hits;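 active = mean inhibition across replicates above about 50%, limit read from the data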
SENP6 confirm = confirmation of human SENP6 protease inhibitors; recombinant SENP6, Z-RLRGG-aminoluciferin luminescence; 6,200 compounds, 58% hits; AID 488915; shares compounds with SENP7 inh; inhibition, % at 12.5 µM
SENP7 confirm = confirmation of human SENP7 protease inhibitors; recombinant SENP7, Z-RLRGG-aminoluciferin luminescence, 40 min; inhibition, % at 12.5 µM; 6,200 compounds, 69% hits; shares compounds with SENP7 inh
Casp3 select = inhibits human caspase-3 in SENP selectivity test | shares compounds with SENP7 inh | purified caspase-3, Z-DEVD-aminoluciferin luminescence, 60 min | inhibition, % at 12.5 µM | 6,200 compounds, 60% hits | AID 488918;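 active = mean inhibition above about 50%, limit read from the data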;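 also: plate controls were enzyme with DMSO for no effect and wells without caspase-3 for full effect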
SENP luc ctr = counter-screen for SENP inhibitors: luminescence interference; shares compounds with SENP7 inh; Pre-incubated SENP8/Z-RLRGG-aminoluciferin, luciferase luminescence interference; inhibition, % at 12.5 µM; 6,200 compounds, 39% hits; AID 488919;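 active = mean inhibition above about 50% when retested at one dose, limit read from the data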;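 also: plate controls were DMSO wells with completed reaction for no effect and substrate without enzyme for full effect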
* hit, by the source's call; i = inactive; ? = inconclusive; nt = not tested or not shown. Sampled rows, rich in hits. Any-hit rate of the full collection: about 3.1%.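 The calls were made as follows, unless noted: active = mean inhibition above about 50% in the one-dose retest (limit read from the data); inactive = the rest.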

SMILES | SENP8 block-1 | SENP6 inh | UBC13 inh | Apaf1 inhib | SENP7 inh | SENP8 block-2 | SENP8 confirm | SENP6 confirm | SENP7 confirm | Casp3 select | SENP luc ctr
O=C(Nc1ccccc1)c1ccc(OC(=O)c2ccccc2)cc1 | 12.7 | 53.8* | -0.9 | -17.6 | 81.0* | 4.6 | 3.9 | 8.2 | 12.3 | 9.2 | -0.1
CCOC(=O)N=S(N)(=O)c1ccc(Cl)cc1 (stereo not drawn) | 50.7* | 1.2 | -2.2 | -0.9 | 2.4 | 13.0 | -22.1 | -13.3 | -8.2 | -9.3 | -4.9
COc1cccc(NC(=O)c2ccc3c(c2)CCCC3)c1 | 96.4* | 98.5* | -3.8 | 19.7 | 100.0* | 3.9 | 98.5* | 99.0* | 102.4* | 96.6* | 93.6*
OC(c1ccc(F)c(F)c1)c1ncc(-c2cccc(C(F)(F)F)c2)[nH]1 (stereo not drawn) | nt | nt | nt | nt | nt | 8.4 | nt | nt | nt | nt | nt
Cc1ccc(O)c(NC(=O)c2cc(-c3ccccc3Cl)on2)c1 | 0.1 | 25.4 | -5.8 | 8.8 | 62.7* | 13.2 | -1.4 | 8.9 | 11.6 | 10.7 | 2.7
COc1cc(/C=N\Nc2nc3ccccc3o2)cc(OC)c1OC | 5.2 | -13.7 | -10.1 | -4.0 | -3.4 | -154.1 | nt | nt | nt | nt | nt
O=C(OCc1nc2ccccc2s1)c1cnccn1 | -0.8 | -19.5 | 11.7 | -3.6 | 5.6 | -5.1 | nt | nt | nt | nt | nt
Cc1ncc(CO)c(/C=N/NC(=S)Nc2cccc(Cl)c2)c1O | -0.8 | 2.9 | 21.7 | -8.2 | -1.0 | -405.3 | nt | nt | nt | nt | nt
CN(c1ccccc1)c1nc(N)c([N+](=O)[O-])c(N2CCCCC2)n1 | -2.4 | -12.4 | 3.0 | 0.7 | 1.4 | 34.0 | nt | nt | nt | nt | nt
CCC(=O)Oc1ccc2c(c1)O/C(=C\c1ccco1)C2=O | -5.0 | -3.5 | -0.8 | -3.3 | -6.8 | -224.6 | nt | nt | nt | nt | nt
COC(=O)c1sccc1NC(=O)Cc1ccc(Br)cc1 | 39.7 | 58.6* | 16.6 | -6.8 | 21.4 | 11.3 | 59.9* | 56.0* | 47.6 | 47.9 | 40.4
COC/C=C/C1=CC2=CC(=O)C(C)(OC(=O)c3cnc4ccccc4n3)C(=O)C2=CN1c1ccccc1 (stereo not drawn) | 63.7* | 3.2 | -31.2 | 14.7 | 1.1 | nt | 11.7 | 11.2 | 6.5 | 4.0 | 0.5
C[C@@H]1CN([C@@H](C)CO)C(=O)c2cc(Br)cnc2O[C@H]1CN(C)C(=O)CN1CCOCC1 | nt | nt | nt | nt | nt | 16.7 | nt | nt | nt | nt | nt
CC(=O)Nc1ccc(/C=C2/Sc3ccccc3C2=O)cc1 | 62.1* | 66.3* | -16.1 | -0.8 | 93.6* | -100.5 | 21.3 | 21.4 | 33.6 | 34.0 | 14.4
COc1cccc(C(=O)Nc2ccc(F)c(F)c2F)c1 | 12.0 | 41.3 | 0.3 | -7.7 | 51.3* | 11.5 | 43.5 | 41.2 | 76.7* | 69.5* | 52.9*
COc1ccc(C(=O)Nc2ccc(-c3n[nH]c(=S)o3)cc2)cc1OC | 4.2 | -5.5 | -4.3 | 10.1 | 19.2 | -334.3 | nt | nt | nt | nt | nt
Cc1ccc(S(=O)(=O)N2C[C@H]3N(C(=O)OC(C)C)N(C(=O)OC(C)C)C[C@H](OC(=O)Nc4c(C)noc4C)[C@@]3(O)C2)cc1 | nt | nt | nt | nt | nt | 1.2 | nt | nt | nt | nt | nt
O=C(O)c1cc(N/N=C/c2ccncc2)ccc1Cl | 37.2 | 60.3* | -18.5 | 0.1 | 41.2 | -207.8 | 58.1* | 54.1* | 84.7* | 24.6 | 72.2*
O=C(/C=C/Nc1cccc([N+](=O)[O-])c1)c1cccs1 | 35.1 | 70.0* | -8.3 | -4.2 | 62.2* | 11.5 | 4.3 | 53.1* | 88.3* | 58.3* | 57.4*
COc1ccc(-c2sc3ccccc3c2-c2ccc(O)cc2)cc1 | -16.4 | -21.5 | 28.1 | 26.1 | 10.7 | -497.3 | nt | nt | nt | nt | nt
CCC(C)NC(=O)c1ccc2c(Cl)c3c(nc2c1)CCC3 (stereo not drawn) | 6.0 | 34.3 | -11.5 | -2.8 | 28.0 | 12.7 | nt | nt | nt | nt | nt
Cc1ccc(CNc2nc3ccccc3n2C)cc1 | 59.0* | 78.4* | 4.1 | -5.0 | 71.9* | -13.3 | 60.9* | 61.5* | 90.6* | 87.7* | 75.1*
Cc1ccc(-c2cc3c(N=O)c4ccccc4c-3n[nH]2)cc1 | 22.9 | 99.8* | -14.1 | -7.3 | 100.6* | 0.3 | 39.0 | 29.5 | 20.7 | 54.8* | 8.5
CC(C)COc1ccc(-c2nnc(-c3ccncc3)o2)cc1 | 26.9 | 65.7* | 1.1 | 2.6 | 56.6* | -315.7 | 25.0 | 31.4 | 41.4 | 46.5 | 30.0
Cc1ncc(CO)c(/C=N/N=C/c2ccccc2O)c1O | 32.1 | 60.4* | 7.1 | -7.1 | 25.4 | -35.2 | 7.1 | 7.1 | 8.6 | 9.3 | 5.0
SMILES | SENP8 block-1 | SENP6 inh | UBC13 inh | Apaf1 inhib | SENP7 inh | SENP8 block-2 | SENP8 confirm | SENP6 confirm | SENP7 confirm | Casp3 select | SENP luc ctr
Cc1cccc(-c2ccc([N+](=O)[O-])cc2CN2CCN(c3ncc(Cc4ccccc4)cn3)CC2)c1 | nt | nt | nt | nt | nt | 7.9 | nt | nt | nt | nt | nt
Cc1nc2c(OCc3cccc(Cl)c3)cccn2c1N(C)Cc1cccs1 | nt | nt | nt | nt | nt | -29.2 | nt | nt | nt | nt | nt
Cc1ccc(NC(=O)CSc2nnc(-c3ccco3)c(-c3ccco3)n2)cc1 | 7.3 | -2.3 | -1.7 | 36.9 | 15.3 | 27.0 | nt | nt | nt | nt | nt
O=[N+]([O-])c1ccc(/C=N/N/C(=N/c2ccccn2)c2ccccn2)cc1 | 3.1 | 0.3 | -11.5 | -2.1 | 2.2 | 29.2 | nt | nt | nt | nt | nt
CCCOc1ccc(/C=N/Nc2ccccc2[N+](=O)[O-])c(O)c1 | 94.3* | 96.4* | -33.8 | 3.7 | 99.2* | 37.7 | 57.8* | 46.4 | 30.3 | 77.5* | 8.2
O=[N+]([O-])c1ccc2oc(-c3ccccc3)nc2c1 | 39.4 | 45.3 | 1.8 | -3.1 | 76.8* | 0.4 | 1.8 | 5.8 | 45.2 | 29.9 | 2.0
O=C(/C=C/c1ccc2c(c1)OCO2)Nc1nc(-c2ccc(F)cc2F)cs1 | -2.0 | 4.6 | -4.5 | 15.1 | 8.6 | nt | nt | nt | nt | nt | nt
O=C(/C=C/c1ccc(Br)cc1)NC(=O)c1ccccc1O | 77.5* | 86.9* | -2.2 | 16.9 | 64.0* | -32.5 | -4.3 | 55.4* | 78.9* | 10.2 | 23.7
Cc1ccc(C(=O)Nc2ccc(O)cc2C(=O)O)cc1 | 35.0 | 63.0* | 7.8 | -8.3 | 42.1 | 12.4 | 61.8* | 57.6* | 82.9* | 74.9* | 64.3*
COc1cccc(C(=O)Nc2ccc(C(=O)c3ccccc3)cc2)c1 | 22.9 | 47.4 | 14.5 | 11.9 | 21.7 | 4.6 | nt | nt | nt | nt | nt
COc1ccc(O)c(-c2cc(-c3cccc(Br)c3)n[nH]2)c1 | 24.0 | 59.0* | 31.6 | 21.2 | 7.5 | -10.7 | 39.8 | 34.5 | 69.0* | -0.9 | 4.7
